Test results from ChEMBL document CHEMBL1140608 (J Med Chem, 2007).
pIC50: −log10 of the molar value.

Legend:
[1] = target: T1, ATP-dependent translocase ABCB1 (Homo sapiens, UniProt P08183); assay: Inhibition of human Pgp in anthracycline-resistant K562 cells assessed as drug level causing maximal increase in nuclear concentration of pirarubicin relative to control; format: cell-based
Method in brief: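 Anthracycline-resistant erythroleukemia K562 cells were incubated with pirarubicin, and its uptake was followed by continuous spectrofluorometry (λex 480 nm, λem 590 nm). R is the fractional increase in nuclear pirarubicin with inhibitor: 0 without inhibitor, 1 when it equals sensitive cells. Rmax is the maximal achievable increase. [I]0.5 is the inhibitor concentration giving R = 0.5.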

[2] = target: T1, ATP-dependent translocase ABCB1; assay: Inhibition of human Pgp in anthracycline-resistant K562 cells assessed as drug level causing half maximal increase in nuclear concentration of pirarubicin; format: cell-based; conditions: read-out: Activity

T1 sequence (P08183 whole entry): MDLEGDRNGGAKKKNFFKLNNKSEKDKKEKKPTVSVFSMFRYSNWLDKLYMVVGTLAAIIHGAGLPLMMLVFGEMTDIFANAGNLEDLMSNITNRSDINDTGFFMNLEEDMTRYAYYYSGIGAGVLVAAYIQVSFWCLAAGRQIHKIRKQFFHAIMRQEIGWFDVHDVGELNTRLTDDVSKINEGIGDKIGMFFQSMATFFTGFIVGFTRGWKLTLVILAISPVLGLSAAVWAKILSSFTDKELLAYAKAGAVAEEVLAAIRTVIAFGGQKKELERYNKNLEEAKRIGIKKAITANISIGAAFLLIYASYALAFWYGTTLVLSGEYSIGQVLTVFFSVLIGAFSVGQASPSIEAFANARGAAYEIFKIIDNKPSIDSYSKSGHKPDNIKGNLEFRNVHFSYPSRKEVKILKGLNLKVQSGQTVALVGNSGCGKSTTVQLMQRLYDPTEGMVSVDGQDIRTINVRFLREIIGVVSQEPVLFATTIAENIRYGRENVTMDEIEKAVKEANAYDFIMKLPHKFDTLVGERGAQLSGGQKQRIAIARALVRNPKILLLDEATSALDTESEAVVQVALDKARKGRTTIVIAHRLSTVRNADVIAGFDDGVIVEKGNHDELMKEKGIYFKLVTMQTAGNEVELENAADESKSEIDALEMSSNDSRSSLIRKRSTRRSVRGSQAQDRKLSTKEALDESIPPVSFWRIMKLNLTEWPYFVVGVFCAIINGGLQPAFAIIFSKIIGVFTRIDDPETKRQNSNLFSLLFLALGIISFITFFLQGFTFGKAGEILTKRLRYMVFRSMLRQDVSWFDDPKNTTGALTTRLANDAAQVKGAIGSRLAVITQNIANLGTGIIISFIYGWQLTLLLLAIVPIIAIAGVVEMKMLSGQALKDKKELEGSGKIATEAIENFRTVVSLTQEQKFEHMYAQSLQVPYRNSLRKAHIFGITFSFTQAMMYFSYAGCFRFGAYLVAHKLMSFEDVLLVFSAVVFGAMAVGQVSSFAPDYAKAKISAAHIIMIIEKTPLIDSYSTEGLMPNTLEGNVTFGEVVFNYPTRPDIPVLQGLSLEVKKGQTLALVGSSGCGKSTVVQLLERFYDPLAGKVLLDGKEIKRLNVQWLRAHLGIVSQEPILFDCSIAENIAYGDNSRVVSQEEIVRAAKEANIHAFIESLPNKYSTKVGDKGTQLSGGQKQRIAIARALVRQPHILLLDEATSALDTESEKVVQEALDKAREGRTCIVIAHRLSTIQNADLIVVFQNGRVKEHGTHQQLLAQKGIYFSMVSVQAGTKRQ

Structure (SMILES) | Activity [1] | pIC50 [2]
COc1cc(C(=O)OCCCN(C)CCCOC(=O)c2c3ccccc3cc3ccccc23)cc(OC)c1OC | 0.71 | 6.55
COc1cc(/C=C/C(=O)OC2CCC(N(C)C3CCC(OC(=O)c4cc(OC)c(OC)c(OC)c4)CC3)CC2)cc(OC)c1OC (stereo in doubt) | 0.81 | 6.49
COc1cc(C(=O)OC2CCC(N(C)C3CCC(OC(=O)c4c5ccccc5cc5ccccc45)CC3)CC2)cc(OC)c1OC (stereo in doubt) | 0.79 | 6.74
COc1cc(C(=O)OC2CCC(N(C)C3CCC(OC(=O)c4c5ccccc5cc5ccccc45)CC3)CC2)cc(OC)c1OC (mixture of isomers; cis) | 0.95 | 6.52
COc1cc(/C=C/C(=O)OCCCN(C)CCCOC(=O)c2cc(OC)c(OC)c(OC)c2)cc(OC)c1OC | 0.9 | 6.22
COc1cc(/C=C/C(=O)OC2CCC(N(C)C3CCC(OC(=O)c4cc(OC)c(OC)c(OC)c4)CC3)CC2)cc(OC)c1OC (cis isomer) | 0.8 | 7.52
COc1cc(/C=C/C(=O)OC2CCC(N(C)C3CCC(OC(=O)c4cc(OC)c(OC)c(OC)c4)CC3)CC2)cc(OC)c1OC (mixture of isomers; trans) | 0.98 | 8.00
COc1cc(C(=O)OC2CCC(N(C)C3CCC(OC(=O)c4c5ccccc5cc5ccccc45)CC3)CC2)cc(OC)c1OC (mixture of isomers; trans) | 0.78 | 6.80
COc1cc(C(=O)OC2CCC(N(C)C3CCC(OC(=O)c4c5ccccc5cc5ccccc45)CC3)CC2)cc(OC)c1OC (trans isomer) | 0.88 | 6.52
COc1cc(/C=C/C(=O)OC2CCC(N(C)C3CCC(OC(=O)c4cc(OC)c(OC)c(OC)c4)CC3)CC2)cc(OC)c1OC (mixture of isomers; cis) | 0.85 | 7.05
